Shown are actives, neighbours in structure and some others; about 2.2% of the full set was active somewhere.
BaF3 parental: counter-screen for JAK2V617F inhibitors: parental Ba/F3 viability inhibitors; inhibition, % at 5.6 µM; CellTiter-Glo ATP luminescence; 220,000 tested, 1.1% active;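 active means inhibition above a per-campaign cutoff, the mean inhibition of all tested compounds plus 3 SD, cut at about 27% in these data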;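 further: 0% = DMSO wells and 100% = JAK Inhibitor I control wells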
Ba/F3 V617F tox: reduce viability of Ba/F3 cells dependent on JAK2V617F. inhibition, % at 5.6 µM. Ba/F3 EpoR-JAK2V617F viability, ATP luminescence. AID 1446. 220,000 tested, 1.1% active;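 active means inhibition above the campaign mean plus 3 SD over all tested compounds, cut at about 24% in these data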;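 further: cytokine-independent growth of Ba/F3 cells driven by EpoR plus mutant JAK2; 0% = DMSO-treated cells and 100% = JAK inhibitor I control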
b-catenin transl: beta-catenin nuclear translocation modulation; AID 1665; 190,000 tested, 0.3% active; nuclear translocation activity, % at 5 µM; HeLa beta-catenin nuclear translocation, immunofluorescence imaging;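 active means nuclear translocation activity above 50% at 5 µM, with a well cell count of 50 or more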;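 further: per-cell ratio of nuclear to cytoplasmic median beta-catenin stain intensity; plate controls were DMSO negative control for no effect and GSK-3 inhibitor IX positive control for full effect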
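System: HeLa cells, endogenous beta-catenin; compound dosing: 5 µM primary single dose, 0.1% DMSO, 0.02–20 µM confirmation series; incubation: 24 h compound exposure at 37°C, 5% CO2; signal: beta-catenin immunofluorescence imaging with DAPI; evaluation: % activation, nuclear-to-cytoplasmic median beta-catenin signal ratio per cell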
MT stabilizer: stabilizes microtubules in HeLa cells; % tubulin-high responders, % at 10 µM; 200,000 tested, 0.83% active; AID 2205; HeLa tubulin immunostaining HCS, 24 h; share of cells brighter than vehicle mean+2SD;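 active means plate Z-score above 3 for both tubulin-high and condensed-nucleus cell shares, with cell loss under 80%, at 10 µM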;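 further: anti alpha tubulin signal scored within the nucleus-defined area of each cell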
IEC-6 cytotox: kills IEC-6 intestinal cells in KLF5 counter-screen; IEC-6 cytotoxicity, luminescence viability; inhibition, % at 5 µM; 290,000 tested, 0.78% active; AID 1825;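 further: 0% = plate median of test compound wells and 100% = cytotoxic reference compound wells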
APP transl inh: APP translation inhibition. SH-SY5Y APP 5'UTR-luciferase reporter, luminescence. 190,000 tested, 0.82% active. inhibition, % at 2 µM. AID 1285;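 active means inhibition above a set limit, derived from the sample mean plus 3 SD, cut at about 45% in these data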
IEC-6 cytotox cf: IEC-6 cytotoxicity, confirmation assay. inhibition, % at 5 µM. shares compounds with IEC-6 cytotox. IEC-6 rat intestinal epithelial viability, luminescence. 1,900 tested, 63% active;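 further: 0% = vehicle and 100% = reference cytotoxic drug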
Numbers without * were called inactive. Unless noted, no stated cut-off is given here; in the data, active means inhibition above about 22%; inactive means the rest.

CCCCCCCCCCn1ccc(=N)cc1 was read as BaF3 parental 100.3*, Ba/F3 V617F tox 99.0*, b-catenin transl 6.0, IEC-6 cytotox 65.5* and IEC-6 cytotox cf 72.4*.
Screening COc1cccc(C(=O)c2c(C)c(CCC#N)n3ccccc23)c1OC returned BaF3 parental 2.3, Ba/F3 V617F tox -1.0, b-catenin transl -0.6, MT stabilizer 5.2, IEC-6 cytotox 3.6 and APP transl inh -22.1.
Screening COc1ccccc1CNC(=O)C1CCN(c2ncnc3c2nc2n3CCCCC2)CC1 returned IEC-6 cytotox 4.7.
For CCN(CC)c1ccc(/C=N/NC(=O)CNC(=O)C2COc3ccccc3O2)c(O)c1 (centres undefined) the results were IEC-6 cytotox 51.7* and IEC-6 cytotox cf 48.3*.
For O=C(NCc1cccc(OC(F)(F)F)c1)C1CCC(=O)N(Cc2cccc(F)c2)C1 (centres undefined) the results were IEC-6 cytotox 4.8.
Cc1ccc(Nc2nc(N)nc(-c3oc4ccccc4c3C)n2)cc1 was read as BaF3 parental 75.9*, Ba/F3 V617F tox 75.7*, b-catenin transl 49.2, MT stabilizer 6.8, IEC-6 cytotox 83.1*, APP transl inh 92.0* and IEC-6 cytotox cf 79.4*.
Screening COc1ccc(CCNC(=O)C/C(C)=N/NC(=O)COc2ccc(C)cc2Br)cc1OC returned IEC-6 cytotox 0.0.
For CC(=O)CC1OC(=O)C(Br)=C1NCc1ccccc1 (centres undefined) the results were BaF3 parental 28.4*, Ba/F3 V617F tox 75.2*, b-catenin transl -1.0, MT stabilizer 2.8, IEC-6 cytotox 33.9*, APP transl inh 71.2* and IEC-6 cytotox cf 8.9.
CCC(C(=O)N1CCOCC1)n1nc(C)n2c(cc3cc(C)ccc32)c1=O (centres undefined) was read as IEC-6 cytotox 2.6.
For Cc1ccccc1CN(C)Cc1cc(=O)oc2c(C)c(C)ccc12 the results were IEC-6 cytotox 27.7* and IEC-6 cytotox cf 17.7.
For Cc1ccc(Cl)cc1NC(=O)NCc1cccnc1 the results were IEC-6 cytotox 5.1.
`O=C(CCc1nnc2ccc(N3CCC4(CC3)OCCO4)nn12)NCc1ccc(F)cc1` gave IEC-6 cytotox -3.4.
For Cc1c(O)ccc2c(CN(C)Cc3ccccc3)cc(=O)oc12 the results were BaF3 parental 2.4, Ba/F3 V617F tox -1.6, b-catenin transl 0.3, IEC-6 cytotox 58.0* and IEC-6 cytotox cf 15.2.
For Cc1ccc(-c2csc(NC(=O)c3ccc([N+](=O)[O-])o3)n2)cc1 the results were IEC-6 cytotox 99.7* and IEC-6 cytotox cf 41.6*.
Fc1ccccc1C1c2[nH]c3ccccc3c2CCN1Cc1cccn1-c1ncccn1 (centres undefined) was read as BaF3 parental 5.8, Ba/F3 V617F tox 0.8, b-catenin transl -0.7, MT stabilizer 2.8, IEC-6 cytotox -3.0 and APP transl inh -11.2.
Screening CCn1c(-c2ccc(N(C)C)cc2)nc2ccccc21 returned BaF3 parental 67.8*, Ba/F3 V617F tox 77.9*, b-catenin transl 0.6, MT stabilizer 3.9, IEC-6 cytotox 30.2*, APP transl inh -95.6 and IEC-6 cytotox cf 6.0.
CN(C)CCn1c2ccccc2c2nc3ccc([N+](=O)[O-])cc3cc21 was read as BaF3 parental 71.2*, Ba/F3 V617F tox 86.5*, b-catenin transl -2.7, IEC-6 cytotox 81.9* and IEC-6 cytotox cf 50.8*.
Cc1ccccc1NC(=O)c1nc(S(C)(=O)=O)ncc1Cl was read as IEC-6 cytotox 39.6* and IEC-6 cytotox cf 14.7.
For CSCCC(NC(=O)c1ccccc1)C(=O)N1CCN(C(c2ccccc2)c2ccccc2)CC1 (centres undefined) the results were IEC-6 cytotox -3.8.
For Cc1cccc(C)c1NC(=O)c1nc(S(=O)(=O)Cc2ccccc2)ncc1Cl the results were IEC-6 cytotox 38.0* and IEC-6 cytotox cf 15.2.
`C/C(CC(=O)Nc1ccc(N(C)C)cc1)=N\NC(=O)c1ccc([N+](=O)[O-])cc1` gave IEC-6 cytotox 1.7.
NNC(=O)c1cc(-c2cccs2)nc2ccccc12 was read as BaF3 parental 4.1, Ba/F3 V617F tox 3.6, b-catenin transl -1.8, IEC-6 cytotox 31.8* and IEC-6 cytotox cf 2.8.
For COc1ccc(-c2ccc(CCC(=O)O)n2CC(=O)Nc2ccccc2C)cc1 the results were IEC-6 cytotox -0.4.
CCN1/C(=C/c2cc[n+](CCCS(=O)(=O)[O-])c3ccccc23)Sc2ccccc21 was read as BaF3 parental 4.4, Ba/F3 V617F tox 3.7, b-catenin transl -1.9, MT stabilizer 10.7, IEC-6 cytotox -0.8 and APP transl inh -12.0.
CCn1cc(C(=O)N[C@H](C(=O)NCCO)C(C)C)c(=O)c2cc3c(cc21)OCO3 was read as IEC-6 cytotox -5.2.
`O=C(Cn1nnc(-c2ccccc2NC(=O)c2ccco2)n1)Nc1ccccc1` gave BaF3 parental 3.0, Ba/F3 V617F tox 1.5, b-catenin transl -0.5, MT stabilizer 14.5, IEC-6 cytotox 5.4 and APP transl inh -4.2.
`O=C(CCl)N(c1ccccc1)c1c[nH]c2ccccc12` gave BaF3 parental 50.0*, Ba/F3 V617F tox 101.1*, b-catenin transl 1.0, MT stabilizer 14.0, IEC-6 cytotox 33.8*, APP transl inh 32.0 and IEC-6 cytotox cf 10.3.
For CCCn1c(=N)n(CC(=O)C(C)(C)C)c2ccccc21 the results were BaF3 parental 4.9, Ba/F3 V617F tox 4.1, b-catenin transl -3.0, MT stabilizer 6.0, IEC-6 cytotox 9.5 and APP transl inh -13.0.
Cc1ccc(C(=O)CC(=O)c2ccccc2)cc1 was read as IEC-6 cytotox 0.9.
CCc1c(C)nc2ncnn2c1NCCc1ccc(OC)c(OC)c1 was read as BaF3 parental 7.4, Ba/F3 V617F tox -1.3, b-catenin transl -1.6, MT stabilizer 3.3, IEC-6 cytotox 0.6 and APP transl inh 7.8.
CCOc1ccc(S(=O)(=O)NCc2ccccn2)cc1NC(=O)c1ccccc1F was read as IEC-6 cytotox 87.9* and IEC-6 cytotox cf 57.6*.
